Source: ChEMBL document CHEMBL3421610, “Antimalarial activity of 4-amidinoquinoline and 10-amidinobenzonaphthyridine derivatives” (J Med Chem, 2015)
Converted amounts (≈) assume the structure as drawn. The source made the active and inactive calls. The calls are words filed in the database; no cut-off is given here.

Key:
[1] = AUCinfinity in ICR mouse at 80 mg/kg, po; format: ADME, organism-based; set-up: time infinity, dose 80 mg/kg, route oral; details: plasma
In short: (§1)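 Male 7-week-old ICR mice, 23–28 g, given a single intragastric dose of 80 mg/kg in DD water (100 µL/20 g). Three mice per time point; whole blood taken by cardiac puncture into lithium heparin tubes and spun to plasma. Parameters come from plasma concentration–time curves of parent drug. t1/2 = ln2/kel from the log plot. AUC by linear trapezoidal rule, extrapolated to infinity; MRT = AUMC/AUC.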

[2] = AUClast in ICR mouse at 80 mg/kg, po; format: ADME, organism-based; set-up: time 0 - last, dose 80 mg/kg, route oral; details: plasma
hERG (KCNH2) = hERG (KCNH2) (Homo sapiens, UniProt Q12809); assay: Inhibition of human ERG expressed in CHL cells assessed as tail current at 10 uM after 7 mins by patch clamp assay relative to control; format: cell-based; details: CHL cells expressing human ERG
hERG (KCNH2), sequence (Q12809 whole entry): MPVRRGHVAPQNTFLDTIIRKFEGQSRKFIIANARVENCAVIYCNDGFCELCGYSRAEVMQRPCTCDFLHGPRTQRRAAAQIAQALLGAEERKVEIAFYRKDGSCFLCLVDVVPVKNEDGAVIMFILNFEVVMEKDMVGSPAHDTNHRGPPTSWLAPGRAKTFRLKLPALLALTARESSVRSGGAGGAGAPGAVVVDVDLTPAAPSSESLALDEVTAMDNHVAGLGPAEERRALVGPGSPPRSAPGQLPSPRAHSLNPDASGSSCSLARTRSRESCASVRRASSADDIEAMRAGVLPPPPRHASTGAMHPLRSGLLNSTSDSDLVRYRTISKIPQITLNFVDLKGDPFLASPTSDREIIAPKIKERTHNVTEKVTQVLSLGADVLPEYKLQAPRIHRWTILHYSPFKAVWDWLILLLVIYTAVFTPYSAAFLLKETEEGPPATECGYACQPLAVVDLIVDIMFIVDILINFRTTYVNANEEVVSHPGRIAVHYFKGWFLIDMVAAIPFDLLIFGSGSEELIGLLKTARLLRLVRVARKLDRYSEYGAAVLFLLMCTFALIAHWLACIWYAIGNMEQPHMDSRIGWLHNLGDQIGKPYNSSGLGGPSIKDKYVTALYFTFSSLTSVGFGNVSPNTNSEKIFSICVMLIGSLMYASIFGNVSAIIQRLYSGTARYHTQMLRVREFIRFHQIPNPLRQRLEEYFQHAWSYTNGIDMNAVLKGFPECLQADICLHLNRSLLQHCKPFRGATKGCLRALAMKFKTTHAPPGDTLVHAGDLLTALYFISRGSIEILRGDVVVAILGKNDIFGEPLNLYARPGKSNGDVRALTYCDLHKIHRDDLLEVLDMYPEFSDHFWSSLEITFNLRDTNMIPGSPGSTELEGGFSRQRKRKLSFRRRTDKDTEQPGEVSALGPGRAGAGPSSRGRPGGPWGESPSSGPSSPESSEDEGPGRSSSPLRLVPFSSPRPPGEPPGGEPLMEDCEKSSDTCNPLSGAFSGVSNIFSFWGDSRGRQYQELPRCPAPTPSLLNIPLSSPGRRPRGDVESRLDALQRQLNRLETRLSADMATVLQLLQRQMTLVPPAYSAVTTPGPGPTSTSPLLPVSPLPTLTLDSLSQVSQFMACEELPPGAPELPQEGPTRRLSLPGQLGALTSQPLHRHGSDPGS

[3] = Apparent volume of distribution during terminal phase in ICR mouse at 80 mg/kg, po; format: ADME, organism-based; set-up: dose 80 mg/kg, route oral; details: in vivo, read-out: Vz/F
[4] = Half life in mouse liver microsomes at 1 uM by LC/MS analysis; format: ADME
In short: (§2)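 Compound at 1 µM final, diluted from […], with 0.5 mg/mL pooled human or mouse liver microsomes, NADP, MgCl2 and 0.1 M PBS pH 7.4. Reaction started with 1 U/mL G6PD and shaken at 37 °C. Aliquots quenched in cold acetonitrile at 0, 10, 20, 30 and 60 min and quantified by LC/MS. Half-life from log plot of total ion chromatogram area remaining.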

Plasmodium berghei [5] = assay: Antimalarial activity against erythrocytic stage of chloroquine resistant Plasmodium berghei ANKA infected in mouse assessed as cure rate at 60 mg/kg, po qd administered on day 3, 4 and 5 post infection measured 3 times per week for 30 days, starting from day 3 by Thompson test; format: functional, organism-based; set-up: dose 60 mg/kg
In short: (§3)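 Male mice of 16-20 g inoculated intraperitoneally with 5 x 10^6 erythrocytes infected with CQ-resistant P. berghei ANKA. Drug given orally as a suspension once daily on days 3, 4 and 5 post-infection, five mice per dose. Blood films from day 3, three times weekly for 30 days. Cure means parasite-negative on day 30 or surviving 30 days. Mice losing >20% body weight sacrificed.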

Plasmodium falciparum [6] = assay: Antimalarial activity against chloroquine-resistant Plasmodium falciparum W2 assessed as growth inhibition after 18 hrs by [3H]-hypoxanthine uptake assay; format: functional, organism-based
In short: (§4)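 P. falciparum clones D6, W2 and TM91C235; modified semiautomated microdilution. Compounds in DMSO, diluted in RPMI 1640 with 10% human plasma, tested over (1.56-100) x 10^-9 M; final DMSO 0.25-0.5%. Inoculum 0.5% parasitemia, 1% hematocrit. 24 h incubation, then [3H]-hypoxanthine added, further 18 h. Harvested and read by scintillation counting; IC50 by nonlinear regression.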

Plasmodium falciparum [7] = assay: Antimalarial activity against chloroquine-sensitive Plasmodium falciparum D6 assessed as growth inhibition after 18 hrs by [3H]-hypoxanthine uptake assay; format: functional, organism-based; in short: as §4
[8] = Apparent oral clearance in ICR mouse at 80 mg/kg; format: ADME, organism-based; set-up: dose 80 mg/kg, route oral; details: in vivo
HepG2 = assay: Cytotoxicity against human HepG2 cells after 48 hrs by MTT assay; format: cell-based; details: HepG2, 48 h
In short: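 HepG2 cells in supplemented MEM, plated at 9570 cells/well in 384-well format and incubated overnight at 37 °C, 5% CO2. Twelve duplicate 1.6-fold dilutions, 57–10,000 ng/ml, incubated 48 h. MTT added for 1 h at room temperature in the dark, formazan dissolved in acidified isopropanol, absorbance read. IC50 by sigmoidal variable-slope nonlinear regression; tryptanthrin control.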

[9] = Cmax in ICR mouse at 80 mg/kg, po; format: ADME, organism-based; set-up: dose 80 mg/kg, route oral; details: in vivo; in short: as §1
[10] = Half life in human liver microsomes at 1 uM by LC/MS analysis; format: ADME; in short: as §2
[11] = Tmax in ICR mouse at 80 mg/kg, po; format: ADME, organism-based; set-up: dose 80 mg/kg, route oral; details: in vivo; in short: as §1
Salmonella typhi = assay: Mutagenicity in Salmonella typhi by Ames test; format: toxicity, organism-based; details: salmonella enterica subsp. enterica […]
[12] = Elimination half life in ICR mouse at 80 mg/kg, po; format: ADME, organism-based; set-up: dose 80 mg/kg, route oral; details: in vivo, read-out: beta t1/2 (converted); in short: as §1
Plasmodium berghei [13] = assay: Antimalarial activity against erythrocytic stage of chloroquine resistant Plasmodium berghei ANKA infected in mouse assessed as cure rate at 120 mg/kg, po qd administered on day 3, 4 and 5 post infection measured 3 times per week for 30 days, starting from day 3 by Thompson test; format: functional, organism-based; set-up: dose 120 mg/kg; in short: as §3
Plasmodium falciparum [14] = assay: Antimalarial activity against chloroquine-resistant Plasmodium falciparum C235 assessed as growth inhibition after 18 hrs by [3H]-hypoxanthine uptake assay; format: functional, organism-based; in short: as §4
Mus musculus = assay: Toxicity in mouse infected with erythrocytic stage of chloroquine resistant Plasmodium berghei ANKA up to 160 mg/kg, po qd administered on day 3, 4 and 5 post infection measured over 30 days; format: organism-based, Erythrocyte; set-up: dose 160 mg/kg, route oral; details: in vivo, 720 h
In short: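 Male mice of 16-20 g infected intraperitoneally with CQ-resistant P. berghei ANKA (5 x 10^6 infected erythrocytes). Oral dosing once daily on days 3-5, five mice per group. Animals followed for 30 days by blood films; mice losing >20% body weight sacrificed.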

[15] = Mean residence time in ICR mouse at 80 mg/kg, po; format: ADME, organism-based; set-up: dose 80 mg/kg, route oral; details: in vivo; in short: as §1
Plasmodium falciparum [16] = assay: Potency index, ratio of chloroquine IC50 to compound IC50 for chloroquine-resistant Plasmodium falciparum W2; format: functional
Plasmodium berghei [17] = assay: Antimalarial activity against erythrocytic stage of chloroquine resistant Plasmodium berghei ANKA infected in mouse assessed as cure rate at 15 mg/kg, po qd administered on day 3, 4 and 5 post infection measured 3 times per week for 30 days, starting from day 3 by Thompson test; format: functional, organism-based; set-up: dose 15 mg/kg; in short: as §3
Plasmodium berghei [18] = assay: Antimalarial activity against erythrocytic stage of chloroquine resistant Plasmodium berghei ANKA infected in mouse assessed as cure rate at 160 mg/kg, po qd administered on day 3, 4 and 5 post infection measured 3 times per week for 30 days, starting from day 3 by Thompson test; format: functional, organism-based; set-up: dose 160 mg/kg; in short: as §3
Plasmodium berghei [19] = assay: Antimalarial activity against erythrocytic stage of chloroquine resistant Plasmodium berghei ANKA infected in mouse assessed as reduction of parasitemia at 160 mg/kg, po qd administered on day 3, 4 and 5 post infection measured 2 days post last dose relative to control; format: functional; set-up: scale not given: the % may be the effect or the level left
In short: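 Male mice of 16-20 g inoculated intraperitoneally with 5 x 10^6 erythrocytes infected with CQ-resistant P. berghei ANKA. Drug given orally as a suspension once daily on days 3, 4 and 5 post-infection, five mice per dose. Parasitemia followed by blood films from day 3, three times weekly for 30 days; infected untreated mice served as negative controls.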

Structure (SMILES) | AUC(0-inf) [1] [µg·h/mL] | AUC(0-t) [2] [µg·h/mL] | inhibition at 7 min, 10 µM (hERG (KCNH2)) [%] | Vd/F [3] [L/kg] | half-life at 1 µM [4] [h] | Activity (Plasmodium berghei [5]) | IC50 (Plasmodium falciparum [6]) [nM] | IC50 (Plasmodium falciparum [7]) [nM] | CL/F [8] [L/h/kg] | IC50 (HepG2) [mg/L] | Cmax [9] [µg/mL] | half-life at 1 µM [10] [h] | Tmax [11] [h] | Activity (Salmonella typhi) | half-life [12] [h] | IC50 (Plasmodium falciparum [14]) [nM] | Activity (Mus musculus) | MRT [15] [h] | Ratio IC50 (Plasmodium falciparum [16]) | Activity (Plasmodium berghei [18]) | other results
CCN(CC)CCC/N=C(\C)N(CCCN(CC)CC)c1c2ccc(Cl)cc2nc2ccc(OC)nc12 | 8.95 | 4.93 | 13.8 | 610 | > 1 | Active | 9.5 | 1.3 | 8.98 | 3.04 (≈ 5.78 µM) | 0.222 | > 1 | 2 | Non-toxic | 47.5 | 5.1 | Non-toxic | 22.1 |  |  | Activity (Plasmodium berghei [13]): Active
CCN(CC)CCCN/C(=N\c1ccnc2cc(Cl)ccc12)c1ccccc1 |  |  | 100 |  | 0.267 |  | 7.2 | 1.8 |  | 5.08 (≈ 12.9 µM) |  | 0.35 |  |  |  | 3.3 |  |  | 50 |  | 
COc1ccc2nc3cc(Cl)ccc3c(N/C(=N/CCCN(C)C)c3ccc(Cl)cc3)c2n1 |  |  | 77 |  | > 1 | Active | 6.6 | 2.8 |  | 2.51 (≈ 5.2 µM) |  | 0.533 |  | Non-toxic |  | 4.3 | Non-toxic |  |  |  | Activity (Plasmodium berghei [17]): Active
CN(C)CCCN/C(=N\c1ccnc2cc(Cl)ccc12)c1ccccc1 |  |  | 90.6 |  | 0.867 |  | 9.2 | 2.1 |  | 5.13 (≈ 14 µM) |  | > 1 |  | Non-toxic |  | 3.4 |  |  | 50 |  | 
C/C(=N/c1ccnc2cc(Cl)ccc12)NCCCN1CCCCC1 |  |  | 27.7 |  | 0.417 |  | 36 | 25 |  | 23.3 (≈ 67.5 µM) |  | > 1 |  |  |  | 14 | Non-toxic |  |  | inactive | Activity (Plasmodium berghei [19]): 95.4%
CCN(CC)CCCN/C(=N\c1ccnc2cc(Cl)ccc12)C(C)C | 3.62 | 3.51 |  | 214 | > 1 |  | 42 | 22 | 22.3 | > 24.2 | 0.696 | > 1 | 0.5 |  | 6.66 | 25.8 | Non-toxic | 7.64 |  | Active | 
